Assay results as given in ChEMBL document CHEMBL4414562, “Discovery of the First in Vivo Active Inhibitors of the Soluble Epoxide Hydrolase Phosphatase Domain” (J Med Chem, 2019).
pIC50: −log10 of the molar value. Active and inactive are the calls of the source. The calls are words filed in the database; no cut-off is given here.

Tests used:
[1] = biological target: T1, Oxysterols receptor LXR-beta (Homo sapiens) (UniProt P55055); assay: Activation of Gal4-fused human LXRbeta LBD transfected in HEK293T cells at 10 uM after 12 to 14 hrs by luciferase reporter gene assay; assay type: cell-based
T1 sequence (whole entry): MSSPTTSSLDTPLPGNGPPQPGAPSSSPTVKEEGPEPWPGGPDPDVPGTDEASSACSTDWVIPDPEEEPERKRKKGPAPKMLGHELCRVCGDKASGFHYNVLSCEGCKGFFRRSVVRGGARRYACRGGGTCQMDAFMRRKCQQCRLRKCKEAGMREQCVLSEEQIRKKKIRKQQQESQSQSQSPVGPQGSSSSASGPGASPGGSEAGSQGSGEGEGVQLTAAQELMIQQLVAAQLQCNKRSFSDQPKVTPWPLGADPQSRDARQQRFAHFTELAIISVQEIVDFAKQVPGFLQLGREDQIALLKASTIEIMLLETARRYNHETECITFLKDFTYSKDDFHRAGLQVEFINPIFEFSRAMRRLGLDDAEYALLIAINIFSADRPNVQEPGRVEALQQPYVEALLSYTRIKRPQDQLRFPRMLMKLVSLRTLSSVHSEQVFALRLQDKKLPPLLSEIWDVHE
Summary of the method: (§1)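 Gal4–human nuclear receptor LBD fusion (pFA-CMV-hNR-LBD) co-transfected with pFR-Luc and pRL-SV40 (Lipofectamine LTX) into HEK293T cells seeded the day before. 5 h post-transfection, compound added in Opti-MEM with 0.1% DMSO and incubated 12−14 h. Dual-Glo firefly/Renilla luciferase read. Activation expressed relative to reference agonist at 1 μM. Triplicates, ≥3 independent experiments.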

[2] = biological target: T2, Oxysterols receptor LXR-alpha (Homo sapiens) (UniProt Q13133); assay: Activation of Gal4-fused human LXRalpha LBD transfected in HEK293T cells at 10 uM after 12 to 14 hrs by luciferase reporter gene assay; assay type: cell-based; summary of the method: as §1
T2 sequence (whole entry): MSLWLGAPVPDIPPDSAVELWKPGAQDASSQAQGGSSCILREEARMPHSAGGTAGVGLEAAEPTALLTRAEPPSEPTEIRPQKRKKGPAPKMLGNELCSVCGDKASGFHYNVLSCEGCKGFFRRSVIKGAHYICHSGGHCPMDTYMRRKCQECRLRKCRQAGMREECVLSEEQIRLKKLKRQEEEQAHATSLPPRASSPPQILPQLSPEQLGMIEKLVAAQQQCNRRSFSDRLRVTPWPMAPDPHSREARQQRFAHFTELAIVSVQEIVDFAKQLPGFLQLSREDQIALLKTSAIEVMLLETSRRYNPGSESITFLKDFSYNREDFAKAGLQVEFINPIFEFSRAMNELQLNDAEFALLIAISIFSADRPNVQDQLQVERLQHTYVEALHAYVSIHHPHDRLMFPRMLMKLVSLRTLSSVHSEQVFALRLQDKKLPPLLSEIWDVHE

[3] = biological target: T3, Peroxisome proliferator-activated receptor gamma (Homo sapiens) (UniProt P37231); assay: Activation of Gal4-fused human PPARgamma LBD transfected in HEK293T cells at 10 uM after 12 to 14 hrs by luciferase reporter gene assay; assay type: cell-based; summary of the method: as §1
T3 sequence (whole entry): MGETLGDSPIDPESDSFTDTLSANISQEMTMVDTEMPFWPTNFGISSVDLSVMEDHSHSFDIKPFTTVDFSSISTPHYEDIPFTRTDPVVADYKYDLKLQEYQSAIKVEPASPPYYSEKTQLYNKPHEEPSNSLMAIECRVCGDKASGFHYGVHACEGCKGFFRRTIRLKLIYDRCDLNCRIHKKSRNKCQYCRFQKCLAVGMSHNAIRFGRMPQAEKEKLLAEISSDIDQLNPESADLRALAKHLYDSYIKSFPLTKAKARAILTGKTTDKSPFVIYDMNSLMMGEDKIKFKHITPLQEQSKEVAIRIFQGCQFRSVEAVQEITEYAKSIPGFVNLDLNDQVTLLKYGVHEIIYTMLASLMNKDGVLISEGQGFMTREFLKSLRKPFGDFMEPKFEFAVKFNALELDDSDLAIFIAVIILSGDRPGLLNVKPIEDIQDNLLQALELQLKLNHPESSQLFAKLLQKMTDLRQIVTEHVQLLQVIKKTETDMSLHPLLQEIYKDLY

[4] = biological target: T4, Bifunctional epoxide hydrolase 2 (Mus musculus, UniProt P34914); assay: Inhibition of hydrolase activity of full length mouse soluble epoxide hydrolase pre-incubated for 30 mins before PHOME substrate addition by fluorescence based assay
T4 sequence (P34914 whole entry): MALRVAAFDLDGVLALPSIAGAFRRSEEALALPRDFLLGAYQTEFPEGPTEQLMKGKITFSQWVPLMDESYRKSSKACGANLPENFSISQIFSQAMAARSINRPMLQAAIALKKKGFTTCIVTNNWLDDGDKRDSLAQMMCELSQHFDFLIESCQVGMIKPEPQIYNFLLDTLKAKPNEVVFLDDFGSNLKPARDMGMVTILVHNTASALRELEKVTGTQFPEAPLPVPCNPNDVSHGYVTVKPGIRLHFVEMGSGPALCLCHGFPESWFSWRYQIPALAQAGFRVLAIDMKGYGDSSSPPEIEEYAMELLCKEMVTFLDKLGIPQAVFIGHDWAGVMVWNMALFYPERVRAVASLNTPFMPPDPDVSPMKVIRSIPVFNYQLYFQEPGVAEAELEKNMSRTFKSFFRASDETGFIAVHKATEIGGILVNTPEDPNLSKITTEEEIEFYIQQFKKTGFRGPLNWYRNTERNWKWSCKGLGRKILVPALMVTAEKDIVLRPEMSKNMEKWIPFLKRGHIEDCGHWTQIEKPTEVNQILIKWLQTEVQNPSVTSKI
Summary of the method: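 Hydrolase assay with 0.1 μM full-length enzyme in Bis-Tris pH 7 containing 0.1 mg/mL BSA and 0.01% Triton X-100. […] Reaction started with PHOME (50 μM final). 6-Methoxynaphthaldehyde fluorescence (ex 330/em 465 nm) read every minute for 45 min. Triplicates.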

[5] = biological target: T5, Retinoic acid receptor RXR-alpha (Homo sapiens) (UniProt P19793); assay: Activation of Gal4-fused human RXRalpha LBD transfected in HEK293T cells at 10 uM after 12 to 14 hrs by luciferase reporter gene assay; assay type: cell-based; summary of the method: as §1
T5 sequence (whole entry): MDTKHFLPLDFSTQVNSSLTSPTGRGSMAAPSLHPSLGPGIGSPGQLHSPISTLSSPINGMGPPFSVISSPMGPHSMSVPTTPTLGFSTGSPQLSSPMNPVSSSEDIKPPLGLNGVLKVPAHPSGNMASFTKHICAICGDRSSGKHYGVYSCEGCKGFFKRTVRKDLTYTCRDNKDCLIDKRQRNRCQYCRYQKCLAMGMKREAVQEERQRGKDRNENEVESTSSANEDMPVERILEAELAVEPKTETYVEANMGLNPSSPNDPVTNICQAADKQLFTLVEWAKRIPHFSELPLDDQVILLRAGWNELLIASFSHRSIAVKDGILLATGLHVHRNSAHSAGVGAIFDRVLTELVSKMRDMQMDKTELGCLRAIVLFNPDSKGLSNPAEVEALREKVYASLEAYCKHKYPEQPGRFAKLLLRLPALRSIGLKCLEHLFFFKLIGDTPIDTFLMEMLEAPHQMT

| Activity [1] | Activity [2] | Activity [3] | pIC50 [4] | Activity [5] | Structure (SMILES) |
| --- | --- | --- | --- | --- | --- |
| inactive | inactive | inactive | < 3.52 | 14.4% | O=C(O)CCc1nc(-c2ccccc2)c(-c2ccccc2)o1 [OXAPROZIN] |
| inactive | inactive | 29% | < 4.52 | 77% | O=C(O)CCCc1nc(-c2ccc(Cl)c(Cl)c2)c(-c2ccccc2)o1 |
